The values below come from paper PMC7114262 (Antiviral Research, 2005).

Series [1] in a line: Cytotoxicity, tetrazolium dye assay, growing HEL monolayers. In kind it is cell-based. Conditions: human, growing HEL fibroblast monolayers. In a few lines: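 Cytotoxicity in growing HEL fibroblasts: cells not serum-starved, about 10% confluent when compound was added. Viability read by tetrazolium colorimetric dye after 72 h of exposure, as absorbance at 470 nm relative to DMSO-matched control wells. CC50 obtained by linear regression of percent inhibition versus concentration, reported as mean ± standard deviation of quadruplicate experiments.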

A short description of series [2]: Cytotoxicity, tetrazolium dye assay, static HEL monolayers. The note with it: human, static (confluent, serum-starved) HEL fibroblast monolayers. Format: cell-based, human. The essentials:
(§1)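 Confluent HEL fibroblasts serum-starved 48 h, then exposed to a range of compound concentrations without virus or methylcellulose. After 72 h, viability read by tetrazolium colorimetric dye at 470 nm, as a percentage of DMSO-matched control wells. CC50 obtained by linear regression of percent inhibition against concentration, reported as mean ± standard deviation of quadruplicate experiments.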

The subject of the next series is HCMV. The note with it: ≤12 μM genistein, IE1-72 protein levels at 24 hpi; ref Slobbe-van Drunen et al., 1997; cited from earlier work.
Another series relates to NF-κB. Description: EMSA of HCMV-mediated NF-κB activation. Format: cell-based, human. Conditions: 24 hpi; 20 μM baicalein, 50 μM genistein. A general note: Mobility shift assays separate free from complexed probe on a gel.
The test system of series [3] is HCMV proteins (IE1-72, IE2-86, UL84, UL94). Description: Western blot / immunoprecipitation of HCMV proteins in infected HEL cells. Format: cell-based, human cytomegalovirus.
The conditions of series [4]: persons on a high soy diet, estimated; ref Adlercreutz et al., 1993; cited from earlier work.
The test system of series [5] is HCMV DNA. The experiment in a line: HCMV DNA assay. Format: cell-based, human cytomegalovirus. In a few lines:
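Confluent HEL cells serum-starved 48 h, then infected with HCMV at 2–5 pfu/cell with or without compound; 50 μM ganciclovir served as control. At 72 hpi, wells were frozen in PBS at −80 °C and thawed. DNA was denatured in NaOH/NaCl, neutralized with Tris pH 7.0, and baked onto nitrocellulose. Serial dilutions were probed 14 h at 42 °C with 32P nick-translated Towne genomic DNA and read by autoradiography; four independent experiments.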

The subject of series [6] is cdk2, cyclin E, p53, and PCNA. The experiment in a line: Immunoblot of HCMV-induced cell cycle regulatory proteins. In kind it is cell-based, human. Conditions: 24 hpi; 50 μM ganciclovir, 20 μM baicalein, 50 μM genistein. The essentials:
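Confluent, serum-starved HEL cells given compound (20 or 50 μM final; 50 μM ganciclovir control) from 1 h before and throughout HCMV infection. Harvested at 24 hpi in SDS sample buffer and run on 8–10% SDS-PAGE. Immunoblotted for cdk2, cyclin E, p53 and PCNA (milk block, primary overnight at 4 °C, HRP secondary, ECL). Bands quantified by densitometry of scanned films.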
(In general: A western blot detects proteins with antibodies after separation by electrophoresis.)

The next series concerns Static HEL fibroblasts. Description: Cytotoxicity, tetrazolium dye assay, static HEL monolayers. Conditions: 20 μM (5.4 μg/ml) baicalein, 50 μM (13.5 μg/ml) genistein. In kind it is cell-based, human. In a few lines:
as §1

Series [7] relates to HCMV DNA. Description: Reversibility of antiviral effect after drug removal. Format: cell-based, human cytomegalovirus. Conditions: drug removed at 72 hpi; 20 μM baicalein, 50 μM genistein. The essentials:
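HEL cells infected with HCMV in presence of compound (20 or 50 μM) for 72 h. Medium then replaced with drug-free medium and replication allowed for a further 72 h. Viral DNA measured at 24 h intervals by 32P-probe dot blot hybridization; experiment reproduced twice.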

The test system of series [8] is HCMV tegument protein pp65. Description: HCMV nuclear translocation, pp65 fluorescence microscopy. In kind it is cell-based, human cytomegalovirus. Conditions: 6 hpi; 20 μM baicalein, 50 μM genistein. In a few lines:
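Confluent HEL fibroblasts on chamber slides, serum-starved overnight and chilled on ice. Ice-cold compound-containing or plain DMEM added 10 min before infection with HCMV at 2–5 pfu/cell ± compound: 1 h at 4 °C, then 1 h at 37 °C. Cells washed and kept 5 h at 37 °C ± compound. Methanol-fixed at −20 °C, stained with anti-pp65 (1:1000), fluorescein secondary (1:500) and DAPI; nuclear pp65 examined at 6 hpi.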

Another series has as its target EGFR (Homo sapiens, UniProt P00533). The experiment in a line: HCMV-mediated EGFR tyrosine phosphorylation. In kind it is cell-based. Conditions: shortly after infection; 20 μM baicalein, 50 μM genistein.

Chain of EGFR (P00533 25-1210): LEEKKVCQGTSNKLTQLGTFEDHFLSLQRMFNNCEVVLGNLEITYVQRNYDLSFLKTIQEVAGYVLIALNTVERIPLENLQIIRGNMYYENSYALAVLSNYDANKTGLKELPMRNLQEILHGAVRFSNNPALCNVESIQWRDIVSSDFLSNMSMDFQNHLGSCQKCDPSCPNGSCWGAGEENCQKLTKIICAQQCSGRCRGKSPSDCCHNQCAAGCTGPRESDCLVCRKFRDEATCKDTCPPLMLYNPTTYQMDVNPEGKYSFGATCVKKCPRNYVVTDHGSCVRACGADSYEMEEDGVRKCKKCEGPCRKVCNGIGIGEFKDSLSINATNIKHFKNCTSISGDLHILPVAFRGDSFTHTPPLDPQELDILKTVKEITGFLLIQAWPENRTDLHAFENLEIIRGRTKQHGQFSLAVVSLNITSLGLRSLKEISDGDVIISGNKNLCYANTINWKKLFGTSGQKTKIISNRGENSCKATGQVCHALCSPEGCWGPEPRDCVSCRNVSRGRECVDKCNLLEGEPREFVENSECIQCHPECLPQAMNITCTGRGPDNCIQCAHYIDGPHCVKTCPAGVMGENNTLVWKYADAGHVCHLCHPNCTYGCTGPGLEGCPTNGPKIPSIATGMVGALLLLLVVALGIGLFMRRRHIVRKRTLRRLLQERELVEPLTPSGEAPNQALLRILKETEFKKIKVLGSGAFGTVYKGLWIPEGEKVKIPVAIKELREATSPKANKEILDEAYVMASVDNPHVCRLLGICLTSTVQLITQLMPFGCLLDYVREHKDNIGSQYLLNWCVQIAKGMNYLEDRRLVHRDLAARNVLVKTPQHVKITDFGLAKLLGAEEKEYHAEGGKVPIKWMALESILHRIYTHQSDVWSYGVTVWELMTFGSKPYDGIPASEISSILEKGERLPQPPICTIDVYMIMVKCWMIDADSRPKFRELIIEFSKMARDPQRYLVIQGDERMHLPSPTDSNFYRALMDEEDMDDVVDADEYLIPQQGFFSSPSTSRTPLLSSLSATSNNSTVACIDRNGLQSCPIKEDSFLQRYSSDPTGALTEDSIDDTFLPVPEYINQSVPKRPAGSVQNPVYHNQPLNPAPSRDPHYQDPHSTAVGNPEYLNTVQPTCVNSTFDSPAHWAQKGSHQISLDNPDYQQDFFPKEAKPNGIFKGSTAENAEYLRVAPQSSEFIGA

For the molecule `O=c1cc(-c2ccc(O)cc2)oc2cc(O)cc(O)c12` [Apigenin], the CC50 at 72 h in [1] and in [2] was over 100 µM in each case.

Consider `O=c1c(-c2ccc(O)cc2)coc2cc(O)cc(O)c12` [Genistein], for which the “Inhibition of HCMV replication” value with HCMV is “did not inhibit”. Also, the “HCMV induction of NF-κB” value in the series with NF-κB is listed as “absent”. Further, in series [1], it took 124 ± 52 µM to reach half-maximal cytotoxicity (CC50 at 72 h). In series [3] (50 μM genistein, 24 hpi), the IE1-72 level result is given as “slightly lower levels” and the “Reduction of IE2-86 levels” value is at most 65%. In addition, the “UL84 and UL94 protein levels” value in series [3] (50 μM genistein, 48 and 72 hpi respectively) is reported as “nearly background levels”. The Steady-state serum levels in series [4] is 1 to 5 µM. Moreover, the inhibition – broadly, how much of the control response was suppressed – at 50 µM in the series with HCMV DNA [5] (Human betaherpesvirus 5, read-out: Inhibition of HCMV DNA replication) is about 95%. Further, the “HCMV-mediated increases in steady-state levels of cdk2, cyclin E, p53, and PCNA” value (shortened to “HCMV-mediated increases”) in [6] is “inhibited”. Further, the cytotoxic concentration (CC50) (as a rule, the concentration at which the toxic effect on the cells reaches its halfway point) at 72 h in [2] is over 200 µM. For the same molecule, in the series with Static HEL fibroblasts, the “Cytotoxicity in cell culture at concentration used for mechanism studies” value is given as “did not display obvious cytotoxicity”. Also, in the series on HCMV DNA [7], the “Reversibility of antiviral effects” value was “fully”.

Consider `O=C1C[C@@H](c2ccc(O)cc2)Oc2cc(O)cc(O)c21` [Naringenin], for which the CC50 at 72 h in series [1] and in series [2] was over 100 µM throughout.

For the molecule `O=c1cc(-c2ccc(O)c(O)c2)oc2cc(O)cc(O)c12` [Luteolin], the results for the CC50 at 72 h in series [1] and in [2] were 62 ± 10 µM and over 200 µM, respectively.

For the molecule `O=c1c(-c2ccc(O)cc2)coc2cc(O)ccc12` [Daidzein], the CC50 at 72 h in series [1] and in series [2] was over 200 µM in each case.

For the molecule `O=c1c(O)c(-c2ccc(O)c(O)c2)oc2cc(O)cc(O)c12` [Quercetin], the cytotoxic concentration (CC50) at 72 h in series [1] and in series [2] was over 400 µM in each case.

Turning to `O=c1cc(-c2ccccc2)oc2cc(O)c(O)c(O)c12` [Baicalein], the “HCMV induction of NF-κB” value with NF-κB is listed as “absent”. Moreover, the “Nuclear accumulation of pp65” value in series [8] is given as “blocked”. Besides, the CC50 at 72 h in series [1] and in series [2] was over 100 µM throughout. The “HCMV-induced EGFR phosphorylation” value on EGFR is “reduced to background levels”. For the same molecule, in series [3] (20 μM baicalein, immunoblot 24, 48, 72 hpi), the “Levels of all three kinetic classes of HCMV proteins” value is listed as “reduced to nearly background levels”. The “HCMV DNA level” value in the series with HCMV DNA [5] (20 μM baicalein, 72 hpi) is “reduced to nearly background levels”. Also, the “HCMV-mediated increases” value in series [6] is on record as “inhibited”. Besides, the “Cytotoxicity in cell culture at concentration used for mechanism studies” value in the series with Static HEL fibroblasts is “did not display obvious cytotoxicity”. For the same molecule, the “Reversibility of antiviral effects” value in the series on HCMV DNA [7] is “poorly reversible”.

For `Nc1nc(O)c2ncn(COC(CO)CO)c2n1` [Ganciclovir], in [6], the “HCMV-mediated increases” value is given as “not affected”.

`O=c1c(O)c(-c2ccccc2)oc2cc(O)cc(O)c12` [Galangin]: the cytotoxic concentration (CC50) at 72 h in series [1] and in series [2] was over 400 µM throughout.

`O=C(O)[C@H]1O[C@@H](Oc2cc3oc(-c4ccccc4)cc(=O)c3c(O)c2O)[C@H](O)[C@@H](O)[C@@H]1O` [Baicalin]: the 50% cytotoxic concentration (CC50) at 72 h in series [1] and in series [2] was over 400 µM throughout.
